Test results taken from the array DNA melting data of Ke et al. (doi:10.1101/2024.01.08.574731).

Columns and labels:
[1] = folding enthalpy; higher = less favourable; fluorescence melt of hairpins on a sequencing array, two-state fit; conditions: sodium 0.088 M
In short: (§1)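 Bootstrapped two-state fits yielded melting temperature and folding enthalpy for library hairpins. Cy3 fluorescence, with annealed Cy3 and quencher oligos, was imaged on a sequenced MiSeq flow cell in 50 mM Na-HEPES pH 8.0, 25 mM NaCl in 2.5 °C steps up to 60 °C, and normalised to pre-quench Cy3 and to control constructs. Four replicates were combined by inverse variance, and fitted temperatures were raised by 9.35 °C to match UV melts.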

[2] = melting temperature; fluorescence melt of hairpins on a sequencing array, two-state fit, raised by 9.35 °C to match UV melts; conditions: sodium 0.088 M
In short: as §1

Sequence	folding enthalpy [1]	Tm [2]
GCCGGGCGAAAGCCAAGC ((..(((....)))..))	-60.6 kJ/mol	46.8 °C
AAATGGAAACATTT (((((....)))))	-39.7 kJ/mol	27.2 °C
GCTCCCGAAAGGGGGAGC ((((((....)))..)))	-99.5 kJ/mol	64.5 °C
GATCGCGAAAGCGGGATC ((((((....)))..)))	-59 kJ/mol	45.5 °C
GGTCAGCCGAAAGGCACC (((..(((....))))))	-47.6 kJ/mol	38.3 °C
GATCCACGGGTGGATC ((((((....))))))	-166 kJ/mol	58.8 °C
AGAATCCGAAAGGCTTCT ((((.((....)).))))	-114 kJ/mol	35.6 °C
GCTGGCGGAAACGCTAGC (((.(((....))).)))	-169 kJ/mol	59.1 °C
GATGTTGGAAACGACATC (((((.(....).)))))	-140 kJ/mol	47.2 °C
GACGCACGAAAGTGGTC (((.(((....))))))	-70.8 kJ/mol	51.7 °C
GCGTACGAAAGTAGGCGC ((((((....)))..)))	-125 kJ/mol	56 °C
GATCGTCCGTACGATC ((((((....))))))	-198 kJ/mol	54.9 °C
GCCGTGCGAAAGCCCCGC ((.(.((....)).).))	-38.7 kJ/mol	29.3 °C
GTTACGCGAAAGCGGAAC (((.(((....))).)))	-112 kJ/mol	67.5 °C
GATGACGAAAGTCCTATC ((((((....)))..)))	-40.3 kJ/mol	24 °C
GGTCTAGCGAAAGCTACC (((..(((....))))))	-42.2 kJ/mol	31.2 °C
GATCCAACGTTGGATC ((((((....))))))	-243 kJ/mol	55.6 °C
GATCTGAGGTCAGATC ((((((....))))))	-170 kJ/mol	49.4 °C
GATTACGGAAACGCAATC ((((.((....)).))))	-116 kJ/mol	37.4 °C
GCACAGGGAAACCCATGC (((..((....))..)))	-73.8 kJ/mol	32 °C
GAACGCGAAAGCGACTTC ((((((....)))..)))	-57.7 kJ/mol	46.1 °C
GCGCGAGGAAACCCGCAC (.(((.(....).))).)	-70.3 kJ/mol	38.1 °C
GCGACGCGAAAGCTGCGC (((..((....))..)))	-99.2 kJ/mol	61.9 °C

Sequence	folding enthalpy [1]	Tm [2]
GTAGTCGGAAACGGCTAC ((((.((....)).))))	-181 kJ/mol	54.6 °C
GTTCATGAAAATGAAC ((((((....))))))	-138 kJ/mol	52 °C
GCCCAGCGAAAGCAGCGC ((.(.((....)).).))	-58 kJ/mol	46.5 °C
GCGTCTCGAAAGAGTCGC (((.(((....))).)))	-159 kJ/mol	58.1 °C
GATTTACGAAAGTATATC (((.(((....))).)))	-101 kJ/mol	35.6 °C
GATCAGGTCGCTGATC ((((((....))))))	-180 kJ/mol	53.3 °C
GGTGGTACGAAAGTAACC (((..(((....))))))	-79.5 kJ/mol	43.8 °C
GAGAGCGAAAGCTGACTC ((((((....)))..)))	-55.6 kJ/mol	32.3 °C
GAGGTAGGAAACCACCTC (((((.(....).)))))	-130 kJ/mol	42.2 °C
GGTGGCCCGAAAGGGACC (((..(((....))))))	-53.1 kJ/mol	52.2 °C
GCGTCTCTACGC ((((....))))	-102 kJ/mol	52.9 °C
GGTATCGAAAGATGACC ((((((....))).)))	-92.4 kJ/mol	36.6 °C
GAGTCTGGAAACAGATTC ((.((((....)))).))	-110 kJ/mol	40.9 °C
GTTTCTCCGAAAGGAAAC (((..(((....))))))	-61.7 kJ/mol	33 °C
GCTCAGCGAAAGCGAAGC (((..((....))..)))	-77.5 kJ/mol	43.3 °C
GTCAACCGAAAGGTGAC (((.(((....))))))	-102 kJ/mol	55.7 °C
GGGCGCGAAAGCGCTCCC ((((((....)))..)))	-37.9 kJ/mol	53.6 °C
GCATCGCGAAAGCCACGC ((.(.((....)).).))	-42.7 kJ/mol	26.5 °C
GAGTGGGGAAACTCGCTC (((.(.(....).).)))	-124 kJ/mol	40.4 °C
GATCGTCGGAACGATC ((((((....))))))	-114 kJ/mol	52.7 °C
GACTAAGGAAACCTAGTC (((((.(....).)))))	-107 kJ/mol	35.6 °C
GTGTGAGGAAACCCACAC (((((.(....).)))))	-133 kJ/mol	48.3 °C
GATCCCGGAAACGGGACC (.(((((....))))).)	-46.1 kJ/mol	46.7 °C

Sequence	folding enthalpy [1]	Tm [2]
CGGTACCGGAAACGGCCG (((..(((....))))))	-86.9 kJ/mol	40.9 °C
GTAGATGGAAACATTTAC (((.(((....))).)))	-72.5 kJ/mol	32.1 °C
GTGACTGGAAACAGCCAC (((.(((....))).)))	-174 kJ/mol	47.9 °C
GATCTTGAGAAGATC ((((((...))))))	-83.4 kJ/mol	39.6 °C
GTGCGAGGAAACTCGTGC (..((((....))))..)	-97.5 kJ/mol	48.4 °C
GCATCCCGAAAGGGTTGC (((.(((....))).)))	-126 kJ/mol	60.1 °C
GGAACCGCGAAAGCGTCC (((..(((....))))))	-32.2 kJ/mol	26.3 °C
GATCCGACCCGGATC ((((((...))))))	-167 kJ/mol	56.6 °C
GCGGACATCCGC ((((....))))	-94 kJ/mol	56.5 °C
GTATACGGAAACGCATAC ((((.((....)).))))	-118 kJ/mol	37.3 °C
GATCGAAGGATCGATC ((((((....))))))	-95.9 kJ/mol	51.4 °C
GATCTTTTCCAAGATC ((((((....))))))	-151 kJ/mol	42.9 °C
GCTCCCCGAAAGGGAAGC (((.(((....))).)))	-142 kJ/mol	56.5 °C
GATCTTAGTGAAGATC ((((((....))))))	-114 kJ/mol	43.1 °C
GATCTGGGTGCAGATC ((((((....))))))	-197 kJ/mol	52.5 °C
GCAGACGGAAACGTTTGC (((.(((....))).)))	-193 kJ/mol	53.8 °C
GTTAGGGGAAACTCTAAC (((((.(....).)))))	-122 kJ/mol	38.3 °C
GCAGCCGAAAGGCGGTGC ((((((....)))..)))	-62.7 kJ/mol	57.1 °C
GCTATGCGAAAGCCTGGC ((.(.((....)).).))	-78.6 kJ/mol	36.9 °C
GTATCCGAAAGGACTTAC ((((((....)))..)))	-47.6 kJ/mol	28.6 °C
GACGCACGAAAGTGGGTC (((.(((....))).)))	-148 kJ/mol	63.9 °C
GTTACGGAAACGTAAC ((((((....))))))	-159 kJ/mol	56.8 °C
GGTCCCCCGAAAGGGACC (((..(((....))))))	-125 kJ/mol	63.9 °C

Sequence	folding enthalpy [1]	Tm [2]
GACGAGCGAAAGCTGGTC (((.(((....))).)))	-131 kJ/mol	54.8 °C
GTATGAGGAAACTCATAC (((((((....)))))))	-154 kJ/mol	54.6 °C
GCCCGACGAAAGTCTGGC (((.(((....))).)))	-136 kJ/mol	55.5 °C
CGACCACGGAAACGTTCG (((..(((....))))))	-51.3 kJ/mol	30.5 °C
GGTGCCGAAAGGCAACC ((((((....))).)))	-82.1 kJ/mol	66.1 °C
GATCTACCCATAGATC ((((((....))))))	-150 kJ/mol	41.4 °C
GCAGAGGGAAACTTCTGC (((((.(....).)))))	-146 kJ/mol	48 °C
GATCGGATTCCGATC ((((((...))))))	-187 kJ/mol	54.6 °C
GTGAGACGAAAGTCACAC (((.(((....))).)))	-131 kJ/mol	55.4 °C
GCACACGGAAACATGTGC (((((.(....).)))))	-147 kJ/mol	47.4 °C
GGCGCCGGAAACGGCACC ((.((((....)))).))	-112 kJ/mol	60.5 °C
GATCCGGTGACGGATC ((((((....))))))	-163 kJ/mol	67.3 °C
GTATTGTCGAAAGACTAC (((..(((....))))))	-47.6 kJ/mol	28.5 °C
GCGGAGGGAAACCTCTGC ((.((((....)))).))	-169 kJ/mol	58.2 °C
GTGAGCACGAAAGTGCAC (((..(((....))))))	-36.4 kJ/mol	60.1 °C
GCTCTAACGAAAGTTAGC (((..(((....))))))	-57.4 kJ/mol	33.8 °C
GATCTGTCCACAGATC ((((((....))))))	-171 kJ/mol	55.6 °C
GATCGGCTTCCGATC ((((((...))))))	-188 kJ/mol	56.1 °C
GTCTCCGAAAGGATGAC ((((((....))).)))	-107 kJ/mol	48.5 °C
GTGCTATCGAAAGATCAC (((..(((....))))))	-54.3 kJ/mol	30.6 °C
GATAAACGAAAGTTATC (((.(((....))))))	-63.3 kJ/mol	33.9 °C
GTCACGGGAAACCACGAC (((..((....))..)))	-98.6 kJ/mol	34.9 °C
GGACAGCGAAAGCTTCC (((.(((....))))))	-87.5 kJ/mol	43.5 °C
